Measured values as given in ChEMBL document CHEMBL1221279, “Synthesis, biological evaluation, and structure-activity relationship study of novel cytotoxic aza-caffeic acid derivatives” (Bioorg Med Chem, 2010).

Columns and labels:
Assay type in all cases: functional, cell-based
KB = test: Cytotoxicity against human KB cells after 72 hrs by MTT assay
Summary of the method: (§1)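 Cells grown in MEM with 10% fetal calf serum, penicillin and streptomycin at 37 °C, 5% CO2. Exponentially growing cells seeded in quadruplicate at 5 × 10³ per well and left 24 h before compounds (DMSO stocks) were added. After 72 h exposure, MTT added for 4 h at 37 °C, formazan dissolved in DMSO, read at 570 nm. IC50 read graphically from dose–response curves.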

[1] = Cytotoxicity against human ECA109 cells after 72 hrs by MTT assay; conditions: ECa-109, 72 h; summary of the method: as §1
[2] = Cytotoxicity against human HO8910 cells after 72 hrs by MTT assay; conditions: HO-8910, 72 h; summary of the method: as §1
HL-60 = test: Cytotoxicity against human HL60 cells after 72 hrs by MTT assay; conditions: HL-60, 72 h; summary of the method: as §1
PC-3 = test: Cytotoxicity against human PC3 cells after 72 hrs by MTT assay; conditions: PC-3, 72 h; summary of the method: as §1
A549 = test: Cytotoxicity against human A549 cells after 72 hrs by MTT assay; conditions: A549, 72 h; summary of the method: as §1
BGC-823 = test: Cytotoxicity against human BGC823 cells after 72 hrs by MTT assay; conditions: BGC-823, 72 h; summary of the method: as §1
[3] = Cytotoxicity against human Bel7404 cells after 72 hrs by MTT assay; conditions: BEL-7404, 72 h; summary of the method: as §1
[4] = Cytotoxicity against human LS 174T cells after 72 hrs by MTT assay; conditions: LS174T; summary of the method: as §1
HeLa = test: Cytotoxicity against human HeLa cells after 72 hrs by MTT assay; summary of the method: as §1
K562 = test: Cytotoxicity against human K562 cells after 72 hrs by MTT assay; conditions: K562, 72 h; summary of the method: as §1
CNE = test: Cytotoxicity against human CNE cells after 72 hrs by MTT assay; summary of the method: as §1

Row | SMILES | IC50 (KB) [µM] | IC50 [1] [µM] | IC50 [2] [µM] | IC50 (HL-60) [µM] | IC50 (PC-3) [µM] | IC50 (A549) [µM] | IC50 (BGC-823) [µM] | IC50 [3] [µM] | IC50 [4] [µM] | IC50 (HeLa) [µM] | IC50 (K562) [µM] | IC50 (CNE) [µM]
1 | COCOc1ccc(/C=C/C(=O)NCCN2CCOCC2)cc1OCOC | > 200 | > 200 | > 200 | > 200 | > 200 | > 200 | > 200 | > 200 | > 200 | > 200 | > 200 | > 200
2 | COc1ccc(/C=C/C(=O)NCCc2c[nH]c3ccccc23)cc1OC | > 200 | > 200 | > 200 | > 200 | > 200 | > 200 | > 200 | > 200 | > 200 | > 200 | > 200 | > 200
3 | COc1ccc(NC(=O)COC(=O)/C=C/c2ccc(OCc3ccccc3)c(O)c2)cc1 |  | > 200 |  | > 200 | > 200 |  |  | > 200 | > 200 | > 200 | 56.1 | > 200
4 | O=C(/C=C/c1ccc(O)c(O)c1)NCCN1CCOCC1 | > 200 | > 200 | > 200 | > 200 | > 200 | > 200 | > 200 | > 200 | > 200 | > 200 | > 200 | > 200
5 | CCOc1ccc(COc2c(OC)cc(/C=C/C(=O)NCCN3CCOCC3)cc2OC)cc1 | > 200 | > 200 | > 200 | > 200 | > 200 | > 200 | > 200 | > 200 | > 200 | > 200 | > 200 | > 200
6 | O=C(/C=C/c1ccc(O)c(O)c1)N1CCN(Cc2ccc(Cl)c(Cl)c2)CC1 | > 200 | > 200 | > 200 | 165 | > 200 | > 200 | > 200 | > 200 | 50.4 | > 200 | > 200 | > 200
7 | COCOc1ccc(/C=C/C(=O)N2CCN(Cc3ccc(Cl)c(Cl)c3)CC2)cc1OCOC | 3.7 | 7.4 | 69.7 | 31 | 7.4 | 107 | 64.4 | > 200 | 139 | 29.1 | 19.3 | > 200
8 | COc1ccc(/C=C/C(=O)OCC(=O)Nc2ccccc2)cc1OC |  | > 200 |  | 46.4 | > 200 |  |  | > 200 | > 200 | 193 | > 200 | > 200
9 | COCOc1cc(/C=C/C(=O)OCC(=O)Nc2ccc(OC)cc2)ccc1OCc1ccccc1 |  | > 200 |  | > 200 | > 200 |  |  | 133 | > 200 | 155 | > 200 | > 200
10 | COCOc1cc(/C=C/C(=O)OCC(=O)Nc2nccs2)ccc1OCc1ccccc1 |  | > 200 |  | > 200 | > 200 |  |  | 130 | > 200 | > 200 | > 200 | > 200
11 | O=C(/C=C/c1ccc(O)c(O)c1)OCCc1ccccc1 [CAFFEIC ACID PHENETHYL ESTER] | 45.2 | 42.6 | 25.5 | 9.8 | 91 | 26.8 | 19.3 | 14.5 | 9.9 | 8.8 | 46 | 54
12 | COc1ccc(/C=C/C(=O)N2CCN(Cc3ccc(Cl)c(Cl)c3)CC2)cc1OC | 69.2 | > 200 | 121 | 140 | > 200 | > 200 | > 200 | 85.7 | > 200 | 76.6 | 70.8 | > 200
13 | COc1ccc(/C=C/C(=O)NCCN2CCOCC2)cc1OC | > 200 | > 200 | > 200 | > 200 | > 200 | > 200 | > 200 | > 200 | > 200 | > 200 | > 200 | > 200
14 | COCOc1cc(/C=C/C(=O)OCC(=O)NCc2ccco2)ccc1OCc1ccccc1 |  | > 200 |  | 82.2 | > 200 |  |  | > 200 | > 200 | > 200 | 0.3 | > 200
15 | CCOc1ccc(COc2c(OC)cc(/C=C/C(=O)OCC(=O)Nc3ccc(Cl)cc3)cc2OC)cc1 |  | > 200 |  | > 200 | > 200 |  |  | > 200 | > 200 | > 200 | > 200 | > 200
16 | O=C(/C=C/c1ccc(O)c(O)c1)NCCc1c[nH]c2ccccc12 | 85.7 | > 200 | > 200 | 124 | > 200 | > 200 | > 200 | > 200 | 8.4 | 2.7 | > 200 | > 200
17 | COCOc1cc(/C=C/C(=O)OCC(=O)NN2CCOCC2)ccc1OCc1ccccc1 |  | 143 |  | 50.4 | > 200 |  |  | > 200 | > 200 | > 200 | 32.4 | > 200
18 | COc1ccc(NC(=O)COC(=O)/C=C/c2cc(OC)c(OCc3ccccc3)c(OC)c2)cc1 |  | > 200 |  | > 200 | > 200 |  |  | > 200 | > 200 | > 200 | > 200 | > 200
19 | COc1cc(/C=C/C(=O)OCC(=O)Nc2ccc(Cl)cc2)cc(OC)c1OCc1ccc(Cl)c(Cl)c1 |  | > 200 |  | 73.9 | > 200 |  |  | > 200 | 72.4 | > 200 | > 200 | > 200
20 | O=C(COC(=O)/C=C/c1ccc(O)c(O)c1)NN1CCOCC1 |  | > 200 |  | > 200 | > 200 |  |  | > 200 | > 200 | > 200 | 56.8 | > 200
21 | CCOc1ccc(COc2c(OC)cc(/C=C/C(=O)OCC(=O)Nc3ccccc3)cc2OC)cc1 |  | > 200 |  | > 200 | > 200 |  |  | > 200 | > 200 | > 200 | > 200 | > 200
22 | CCCCCNC(=O)COC(=O)/C=C/c1ccc(O)c(O)c1 |  | 131 |  | 97.4 | 155 |  |  | > 200 | 69.4 | 187 | 121 | 170
23 | COc1ccc(/C=C/C(=O)OCC(=O)NCc2ccco2)cc1OC |  | > 200 |  | 92.5 | > 200 |  |  | > 200 | > 200 | > 200 | 0.8 | > 200
24 | Cc1ccc(NC(=O)COC(=O)/C=C/c2ccc(O)c(O)c2)cc1 |  | > 200 |  | 92.6 | > 200 |  |  | > 200 | 145 | > 200 | > 200 | > 200
25 | COc1ccc(/C=C/C(=O)OCC(=O)Nc2ccc(Cl)cc2)cc1OC |  | 81.9 |  | 31.9 | > 200 |  |  | 120 | > 200 | 45.4 | 60.2 | > 200
26 | COc1ccc(NC(=O)COC(=O)/C=C/c2cc(OC)c(OCc3ccc(Cl)c(Cl)c3)c(OC)c2)cc1 |  | > 200 |  | > 200 | > 200 |  |  | 97.8 | > 200 | > 200 | > 200 | > 200
27 | O=C(COC(=O)/C=C/c1ccc(O)c(O)c1)Nc1ccc(Cl)cc1 |  | 175 |  | 8.1 | 160 |  |  | > 200 | 108 | 195 | 99.4 | 89.6
28 | COc1ccc(NC(=O)COC(=O)/C=C/c2ccc(O)c(O)c2)cc1 |  | 190 |  | 72.1 | 172 |  |  | > 200 | 124 | > 200 | 79.1 | > 200
29 | COCOc1cc(/C=C/C(=O)OCC(=O)Nc2ccc(Cl)cc2)ccc1OCc1ccccc1 |  | > 200 |  | > 200 | > 200 |  |  | > 200 | > 200 | > 200 | > 200 | > 200
30 | O=C(COC(=O)/C=C/c1ccc(O)c(O)c1)Nc1ccccc1 |  | > 200 |  | 30.3 | > 200 |  |  | > 200 | 117 | > 200 | > 200 | > 200
